Data on two molecules can be found in ChEMBL document CHEMBL1687824, “Overexpression of patA and patB, which encode ABC transporters, is associated with fluoroquinolone resistance in clinical isolates of Streptococcus pneumoniae” (2011).

For assay [1], the system named is Streptococcus pneumoniae. Nature of the assay: Antibacterial activity against Streptococcus pneumoniae M308 overexpressing patA, patB and inactivated patB with single mutation by standardized agar doubling dilution method in presence of 50 uM sodium orthovanadate efflux pump inhibitor. It is filed as functional. The method, boiled down: (§1)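 MICs determined by BSAC standardized agar doubling dilution. Strains were grown in brain heart infusion broth for 24 h at 37°C in 5% CO2. Inhibitor arms had reserpine at 20 μg/ml or sodium orthovanadate at 50 μM in the agar. Mutants were made by transforming magellan2 insertion amplimers into clinical isolates and selecting on spectinomycin 100 mg/liter, with a no-DNA spontaneous-mutation control.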

Assay [2] relates to Streptococcus pneumoniae. Put plainly: Antibacterial activity against fluoroquinolone-resistant Streptococcus pneumoniae M79 FQ-R overexpressing patA, patB by standardized agar doubling dilution method in presence of 20 ug/ml reserpine efflux pump inhibitor. Format: functional. The method, boiled down: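 Clinical S. pneumoniae isolates grown in BHI broth 24 h at 37°C in 5% CO2. MICs by agar doubling dilution per BSAC guidelines, alone or with efflux inhibitor reserpine (20 μg/ml) or sodium orthovanadate (50 μM). Synergy defined as ≥2-dilution MIC reduction in presence of inhibitor.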

Assay [3] relates to Streptococcus pneumoniae. Nature of the assay: Antibacterial activity against fluoroquinolone-resistant Streptococcus pneumoniae M83 FQ-R overexpressing patA, patB by standardized agar doubling dilution method in presence of 50 uM sodium orthovanadate efflux pump inhibitor. It is filed as functional. The method, boiled down:
(§2)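 MIC by agar doubling dilution per BSAC guidelines; strains pregrown in brain heart infusion broth 24 h, 37°C, 5% CO2. MICs measured alone and with efflux pump inhibitors reserpine (20 μg/ml) or sodium orthovanadate (50 μM); synergy defined as ≥2-dilution MIC reduction in presence of inhibitor.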

Assay [4] has as its system Streptococcus pneumoniae. Put plainly: Antibacterial activity against Streptococcus pneumoniae M45A overexpressing patA, patB and inactivated patA with single mutation by standardized agar doubling dilution method in presence of 20 ug/ml reserpine efflux pump inhibitor. Format: functional. The procedure, abridged: (§3)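 MICs were determined by BSAC agar doubling dilution in the presence of reserpine at 20 μg/ml. Strains were grown in BHI broth for 24 h at 37°C in 5% CO2, with R6 as control. Synergy was defined as an MIC drop of ≥2 dilutions with the inhibitor.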

Assay [5] concerns Streptococcus pneumoniae. Put plainly: Antibacterial activity against wild type Streptococcus pneumoniae M3 NCTC 7466 type 2 by standardized agar doubling dilution method. It is filed as functional. The procedure, abridged: (§4)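 MIC by agar doubling dilution following BSAC guidelines. Strains grown in brain heart infusion broth 24 h at 37°C in 5% CO2. Where an efflux pump inhibitor applies, MIC redetermined with reserpine at 20 μg/ml or sodium orthovanadate at 50 μM. Synergy taken as a fall in MIC of ≥2 dilutions with inhibitor present. Dye resistance defined relative to R6 (both dyes ≥2 dilutions higher).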

For assay [6], the system named is Streptococcus pneumoniae. Nature of the assay: Antibacterial activity against Streptococcus pneumoniae M318 overexpressing patA, patB and inactivated patA with single mutation by standardized agar doubling dilution method in presence of 20 ug/ml reserpine efflux pump inhibitor. Format: functional. The procedure, abridged:
as §3

Assay [7] concerns Streptococcus pneumoniae. Nature of the assay: Antibacterial activity against Streptococcus pneumoniae M298 overexpressing patA, patB and inactivated patA with single mutation by standardized agar doubling dilution method in presence of 20 ug/ml reserpine efflux pump inhibitor. Format: functional. The procedure, abridged:
as §1

For assay [8], the system named is Streptococcus pneumoniae. Put plainly: Antibacterial activity against Streptococcus pneumoniae M45A overexpressing patA, patB and inactivated patA with single mutation by standardized agar doubling dilution method. Format: functional. The method, boiled down:
(§5)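 MICs were determined by agar doubling dilution following BSAC guidelines, with no efflux inhibitor. Strains were grown in brain heart infusion broth for 24 h at 37°C in 5% CO2. Species identity was confirmed by Gram stain, optochin sensitivity and capsule test. Control strain R6 was tested alongside.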

The test system of assay [9] is Streptococcus pneumoniae. Put plainly: Antibacterial activity against Streptococcus pneumoniae M315 overexpressing patA, patB and inactivated patA with single mutation by standardized agar doubling dilution method in presence of 50 uM sodium orthovanadate efflux pump inhibitor. It is filed as functional. The procedure, abridged: (§6)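 MICs were determined by BSAC agar doubling dilution in the presence of sodium orthovanadate at 50 μM. Cultures were grown in BHI broth for 24 h at 37°C in 5% CO2, with R6 as control. Synergy was defined as an MIC reduction of ≥2 dilutions with the inhibitor present.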

Assay [10] has as its system Streptococcus pneumoniae. Put plainly: Antibacterial activity against Streptococcus pneumoniae M298 overexpressing patA, patB and inactivated patA with single mutation by standardized agar doubling dilution method in presence of 50 uM sodium orthovanadate efflux pump inhibitor. It is filed as functional. The procedure, abridged: as §1
In assay [11] the test system is Streptococcus pneumoniae. Nature of the assay: Antibacterial activity against Streptococcus pneumoniae M45B overexpressing patA, patB and inactivated patB with single mutation by standardized agar doubling dilution method. It is filed as functional. The method, boiled down: as §5
Assay [12] relates to Streptococcus pneumoniae. Put plainly: Antibacterial activity against Streptococcus pneumoniae M314 overexpressing patA, patB and inactivated patA with single mutation by standardized agar doubling dilution method in presence of 20 ug/ml reserpine efflux pump inhibitor. It is filed as functional. The method, boiled down: as §1
The subject of assay [13] is Streptococcus pneumoniae. Nature of the assay: Antibacterial activity against fluoroquinolone-resistant Streptococcus pneumoniae M100 FQ-R overexpressing patA, patB by standardized agar doubling dilution method in presence of 20 ug/ml reserpine efflux pump inhibitor. Format: functional. The procedure, abridged: as §2
Assay [14] concerns Streptococcus pneumoniae. Nature of the assay: Antibacterial activity against Streptococcus pneumoniae M87A overexpressing patA, patB and inactivated patA with single mutation by standardized agar doubling dilution method in presence of 50 uM sodium orthovanadate efflux pump inhibitor. It is filed as functional. The method, boiled down: as §6
The subject of assay [15] is Streptococcus pneumoniae. Put plainly: Antibacterial activity against Streptococcus pneumoniae M86A overexpressing patA, patB and inactivated patA with single mutation by standardized agar doubling dilution method in presence of 20 ug/ml reserpine efflux pump inhibitor. Format: functional. The method, boiled down:
as §3

Assay [16] relates to Streptococcus pneumoniae. Put plainly: Antibacterial activity against wild-type Streptococcus pneumoniae R6 by standardized agar doubling dilution method.
Assay [17] deals with Streptococcus pneumoniae. Put plainly: Antibacterial activity against wild type Streptococcus pneumoniae R6 by standardized agar doubling dilution method. It is filed as functional. The method, boiled down: as §4
The test system of assay [18] is Streptococcus pneumoniae. Put plainly: Antibacterial activity against fluoroquinolone, dye-resistant Streptococcus pneumoniae M86 overexpressing patA, patB by standardized agar doubling dilution method in presence of 20 ug/ml reserpine efflux pump inhibitor. It is filed as functional. The procedure, abridged:
as §4

The subject of assay [19] is Streptococcus pneumoniae. Nature of the assay: Antibacterial activity against Streptococcus pneumoniae M86A overexpressing patA, patB and inactivated patA with single mutation by standardized agar doubling dilution method in presence of 50 uM sodium orthovanadate efflux pump inhibitor. It is filed as functional. The procedure, abridged: as §6
The subject of assay [20] is Streptococcus pneumoniae. Put plainly: Antibacterial activity against fluoroquinolone, dye-resistant Streptococcus pneumoniae M86 overexpressing patA, patB by standardized agar doubling dilution method in presence of 50 uM sodium orthovanadate efflux pump inhibitor. Format: functional. The method, boiled down:
as §4

In assay [21] the test system is Streptococcus pneumoniae. Nature of the assay: Antibacterial activity against Streptococcus pneumoniae M86B overexpressing patA, patB and inactivated patB with single mutation by standardized agar doubling dilution method in presence of 20 ug/ml reserpine efflux pump inhibitor. It is filed as functional. The procedure, abridged:
as §3

Assay [22] relates to Streptococcus pneumoniae. Put plainly: Antibacterial activity against wild type Streptococcus pneumoniae R6 by standardized agar doubling dilution method in presence of 20 ug/ml reserpine efflux pump inhibitor. Format: functional. The method, boiled down:
as §4

In assay [23] the test system is Streptococcus pneumoniae. Put plainly: Antibacterial activity against dye-resistant Streptococcus pneumoniae M46 DR overexpressing patA, patB by standardized agar doubling dilution method in presence of 20 ug/ml reserpine efflux pump inhibitor. Format: functional. The method, boiled down:
as §3

In assay [24] the test system is Streptococcus pneumoniae. Put plainly: Antibacterial activity against dye-resistant Streptococcus pneumoniae M55 DR overexpressing patA, patB by standardized agar doubling dilution method in presence of 20 ug/ml reserpine efflux pump inhibitor. It is filed as functional. The procedure, abridged: as §4
The subject of assay [25] is Streptococcus pneumoniae. Put plainly: Antibacterial activity against dye-resistant Streptococcus pneumoniae M55 DR overexpressing patA, patB by standardized agar doubling dilution method in presence of 50 uM sodium orthovanadate efflux pump inhibitor. It is filed as functional. The method, boiled down:
as §4

Assay [26] has as its system Streptococcus pneumoniae. Nature of the assay: Antibacterial activity against Streptococcus pneumoniae M86B overexpressing patA, patB and inactivated patB with single mutation by standardized agar doubling dilution method in presence of 50 uM sodium orthovanadate efflux pump inhibitor. It is filed as functional. The method, boiled down:
as §6

Values after ≈ are worked out from the molar mass of the structure shown.

Consider `O=C(O)c1cn(C2CC2)c2cc(N3CCNCC3)c(F)cc2c1=O` [CIPROFLOXACIN], for which the MIC (in general, the least concentration at which growth counts as inhibited) with Streptococcus pneumoniae [1] was 0.12 µg/mL; with Streptococcus pneumoniae [2], 32 µg/mL; in the assay with Streptococcus pneumoniae [3], 1 µg/mL; in the assay on Streptococcus pneumoniae [4], 1 µg/mL; in the assay on Streptococcus pneumoniae [5], 1 µg/mL (≈ 3.02 µM); in the assay on Streptococcus pneumoniae [6], 16 µg/mL. Besides, the MIC is 8 µg/mL with Streptococcus pneumoniae [7]; 1 µg/mL (≈ 3.02 µM) in the assay on Streptococcus pneumoniae [8]; 0.12 µg/mL in the assay on Streptococcus pneumoniae [9]; 8 µg/mL in the assay with Streptococcus pneumoniae [10]; 1 µg/mL (≈ 3.02 µM) against Streptococcus pneumoniae [11]; 8 µg/mL with Streptococcus pneumoniae [12]. The MIC with Streptococcus pneumoniae [13] turned out to be 2 µg/mL; in the assay with Streptococcus pneumoniae [14], 8 µg/mL.
Turning to `CC[n+]1c(-c2ccccc2)c2cc(N)ccc2c2ccc(N)cc21.[Br-]` [HOMIDIUM BROMIDE], the MIC in the assay on Streptococcus pneumoniae [1] came to 0.5 µg/mL; in the assay on Streptococcus pneumoniae [15] it was 0.5 µg/mL; against Streptococcus pneumoniae [16], 1 µg/mL; in the assay with Streptococcus pneumoniae [2], 0.5 µg/mL; in the assay on Streptococcus pneumoniae [3], 4 µg/mL; in the assay with Streptococcus pneumoniae [4], 0.5 µg/mL. In addition, the minimum inhibitory concentration (MIC) against Streptococcus pneumoniae [17] stood at 1 µg/mL; against Streptococcus pneumoniae [5], 2 µg/mL; in the assay on Streptococcus pneumoniae [18], 0.5 µg/mL; in the assay on Streptococcus pneumoniae [19] it was 0.5 µg/mL; with Streptococcus pneumoniae [6], 0.5 µg/mL; in the assay with Streptococcus pneumoniae [20] it was 0.5 µg/mL. Besides, the MIC turned out to be 0.5 µg/mL in the assay with Streptococcus pneumoniae [7]; 0.5 µg/mL in the assay on Streptococcus pneumoniae [21]; 0.3 µg/mL with Streptococcus pneumoniae [22]; 0.5 µg/mL in the assay with Streptococcus pneumoniae [23]; 0.5 µg/mL with Streptococcus pneumoniae [8]; 0.5 µg/mL with Streptococcus pneumoniae [24]. In addition, the MIC in the assay on Streptococcus pneumoniae [9] is 0.25 µg/mL; in the assay on Streptococcus pneumoniae [10], 0.5 µg/mL; in the assay on Streptococcus pneumoniae [11], 0.5 µg/mL; with Streptococcus pneumoniae [12] it was 0.5 µg/mL; in the assay with Streptococcus pneumoniae [25], 1 µg/mL; in the assay on Streptococcus pneumoniae [26], 0.5 µg/mL. The minimal inhibitory concentration (MIC) in the assay on Streptococcus pneumoniae [13] was 0.25 µg/mL; in the assay with Streptococcus pneumoniae [14], 0.5 µg/mL.
